Tests used:
Conditions in all cases: in vivo; call rule not given here
[1] = Half life in C57Bl6 mouse at 10 mg/kg, po administered as single dose; type: ADME, organism-based
Method in brief: (§1)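 C57Bl/6 mice were given single intravenous or oral doses (oral at 10 and 100 mg/kg). Plasma PK parameters were CL, AUC0-inf, t1/2, Cmax and %F.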

[2] = Half life in C57Bl6 mouse at 100 mg/kg, po administered as single dose; type: ADME, organism-based; method in brief: as §1
[3] = Cmax in C57Bl6 mouse at 10 mg/kg, po administered as single dose; type: ADME, organism-based; set-up: dose 10 mg/kg, route oral; method in brief: as §1
[4] = Cmax in C57Bl6 mouse at 100 mg/kg, po administered as single dose; type: ADME, organism-based; set-up: dose 100 mg/kg, route oral; method in brief: as §1
[5] = Oral bioavailability in C57Bl6 mouse at 10 mg/kg administered as single dose; type: ADME, organism-based
Method in brief: (§2)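 C57Bl/6 mice received a single oral dose of 10 or 100 mg/kg, with iv dosing run for comparison. Plasma AUC0-inf, t1/2, Cmax and oral bioavailability (%F) were determined.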

[6] = Oral bioavailability in C57Bl6 mouse at 100 mg/kg administered as single dose; type: ADME, organism-based; method in brief: as §2
[7] = Clearance in dog at 1 mg/kg, iv administered as single dose; type: ADME, organism-based, Canis lupus familiaris
Method in brief: (§3)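 Dogs were given single intravenous doses, or oral doses from 5 to 50 mg/kg. Plasma PK parameters were CL, AUC0-inf, t1/2, Cmax and %F.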

[8] = Clearance in dog at 3 mg/kg, iv administered as single dose; type: ADME, organism-based, Canis lupus familiaris; method in brief: as §3
[9] = Clearance in dog at 10 mg/kg, iv administered as single dose; type: ADME, organism-based, Canis lupus familiaris; method in brief: as §3
[10] = Clearance in dog at 25 mg/kg, iv administered as single dose; type: ADME, organism-based, Canis lupus familiaris; method in brief: as §3
[11] = AUC (0 to infinity) in dog at 1 mg/kg, iv administered as single dose; type: ADME, organism-based, Canis lupus familiaris; set-up: dose 1 mg/kg, route intravenous, time infinity; method in brief: as §3
[12] = AUC (0 to infinity) in dog at 3 mg/kg, iv administered as single dose; type: ADME, organism-based, Canis lupus familiaris; set-up: dose 3 mg/kg, time infinity, route intravenous; method in brief: as §3
[13] = AUC (0 to infinity) in dog at 10 mg/kg, iv administered as single dose; type: ADME, organism-based, Canis lupus familiaris; set-up: dose 10 mg/kg, time infinity, route intravenous; method in brief: as §3
[14] = AUC (0 to infinity) in dog at 25 mg/kg, iv administered as single dose; type: ADME, organism-based, Canis lupus familiaris; set-up: dose 25 mg/kg, route intravenous, time infinity; method in brief: as §3
[15] = AUC (0 to infinity) in dog at 5 mg/kg, po administered as single dose; type: ADME, organism-based, Canis lupus familiaris; set-up: dose 5 mg/kg, time infinity, route oral; method in brief: as §3
[16] = AUC (0 to infinity) in dog at 15 mg/kg, po administered as single dose; type: ADME, organism-based, Canis lupus familiaris; set-up: dose 15 mg/kg, route oral, time infinity; method in brief: as §3
[17] = AUC (0 to infinity) in dog at 50 mg/kg, po administered as single dose; type: ADME, organism-based, Canis lupus familiaris; set-up: dose 50 mg/kg, route oral, time infinity; method in brief: as §3
[18] = AUC (0 to infinity) in dog at 150 mg/kg, po administered as single dose; type: ADME, organism-based, Canis lupus familiaris; set-up: dose 150 mg/kg, time infinity, route oral
[19] = Half life in dog at 1 mg/kg, iv administered as single dose; type: ADME, organism-based, Canis lupus familiaris
Method in brief: (§4)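 Dogs were dosed once, by iv injection or orally, with oral doses spanning 5 to 50 mg/kg. Plasma pharmacokinetic parameters were derived: CL, AUC0-inf, t1/2, Cmax and %F.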

[20] = Half life in dog at 3 mg/kg, iv administered as single dose; type: ADME, organism-based, Canis lupus familiaris; method in brief: as §4
[21] = Half life in dog at 10 mg/kg, iv administered as single dose; type: ADME, organism-based, Canis lupus familiaris; method in brief: as §4
[22] = Half life in dog at 25 mg/kg, iv administered as single dose; type: ADME, organism-based, Canis lupus familiaris; method in brief: as §4
[23] = Cmax in dog at 5 mg/kg, po administered as single dose; type: ADME, organism-based, Canis lupus familiaris; set-up: dose 5 mg/kg, route oral; method in brief: as §3
[24] = Cmax in dog at 15 mg/kg, po administered as single dose; type: ADME, organism-based, Canis lupus familiaris; set-up: dose 15 mg/kg, route oral; method in brief: as §3
[25] = Cmax in dog at 50 mg/kg, po administered as single dose; type: ADME, organism-based, Canis lupus familiaris; set-up: dose 50 mg/kg, route oral; method in brief: as §3
[26] = Cmax in dog at 150 mg/kg, po administered as single dose; type: ADME, organism-based, Canis lupus familiaris; set-up: dose 150 mg/kg, route oral
[27] = Oral bioavailability in dog at 5 mg/kg administered as single dose; type: ADME, organism-based, Canis lupus familiaris; method in brief: as §4
[28] = Oral bioavailability in dog at 15 mg/kg administered as single dose; type: ADME, organism-based, Canis lupus familiaris; method in brief: as §4
[29] = Oral bioavailability in dog at 50 mg/kg administered as single dose; type: ADME, organism-based, Canis lupus familiaris; method in brief: as §4
[30] = Oral bioavailability in dog at 150 mg/kg administered as single dose; type: ADME, organism-based, Canis lupus familiaris
[31] = Tmax in Sprague-Dawley rat at 10 to 50 mg/kg, po administered as single dose; type: ADME, organism-based
Method in brief: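 Sprague-Dawley rats each received one dose of drug, either iv across 10-50 mg/kg or orally at 10, 25 and 50 mg/kg. Plasma pharmacokinetics covered CL, AUC0-inf, t1/2, Cmax and Tmax. Oral bioavailability (%F) was obtained from the oral and iv exposures.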

[32] = Drug uptake in C57Bl6 mouse plasma at 50 mg/kg, po administered as single dose measured at 1 hr post-dose; type: ADME, organism-based
Method in brief: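 C57Bl/6 mice received a single oral dose of 50 mg/kg. Drug levels were compared in plasma and other organs over time after dosing.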

[33] = Toxicity in rat administered twice daily for 28 days with 2 week recovery
Method in brief: (§5)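 Rats and dogs underwent 28-day repeat-dose studies with twice-daily dosing, followed by a 2-week recovery period. The NOAEL (mg/kg/dose BID) was established, and the matching systemic exposure was reported as AUC0-inf.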

[34] = Toxicity in dog administered twice daily for 28 days with 2 week recovery; set-up: species or system Canis lupus familiaris; method in brief: as §5
[35] = AUC (0 to infinity) in rat at 250 mg/kg administered twice daily for 28 days with 2 week recovery; type: ADME, organism-based; set-up: dose 250 mg/kg, time infinity
[36] = AUC (0 to 12 hrs) in dog at 200 mg/kg administered twice daily for 28 days with 2 week recovery; type: ADME, organism-based, Canis lupus familiaris; set-up: dose 200 mg/kg, time < 12 hr

half-life [1]: 1.2 h
half-life [2]: 3.3 h
Cmax [3]: 2260 ng/mL
Cmax [4]: 14200 ng/mL
bioavailability [5]: 69%
bioavailability [6]: 87%
clearance [7]: 59.3 mL/min/kg
clearance [8]: 56.1 mL/min/kg
clearance [9]: 53.7 mL/min/kg
clearance [10]: 41.4 mL/min/kg
AUC(0-inf) [11]: 282 ng·h/mL
AUC(0-inf) [12]: 901 ng·h/mL
AUC(0-inf) [13]: 3130 ng·h/mL
AUC(0-inf) [14]: 10000 ng·h/mL
AUC(0-inf) [15]: 207 ng·h/mL
AUC(0-inf) [16]: 1040 ng·h/mL
AUC(0-inf) [17]: 8640 ng·h/mL
AUC(0-inf) [18]: 57800 ng·h/mL
half-life [19]: 2.2 h
half-life [20]: 1.6 h
half-life [21]: 4.8 h
half-life [22]: 6.9 h
Cmax [23]: 132 ng/mL
Cmax [24]: 1400 ng/mL
Cmax [25]: 7860 ng/mL
Cmax [26]: 40400 ng/mL
bioavailability [27]: 13.7%
bioavailability [28]: 22.3%
bioavailability [29]: 43%
bioavailability [30]: 71.8%
Tmax [31]: 0.5 h
Drug uptake [32]: Active
AUC(0-inf) [35]: 22500 ng·h/mL
AUC at 12 h [36]: 22600 ng·h/mL
Compound: O[C@H](C[C@H]1c2c(F)cccc2-c2cncn21)[C@H]1CC[C@H](O)CC1 [NAVOXIMOD]
NOAEL at 28 days [33]: 250 mg/kg
NOAEL at 28 days [34]: 200 mg/kg

From ChEMBL document CHEMBL4364294 (J Med Chem, 2019)
